Data as given in ChEMBL document CHEMBL1125799, “Gossypol and derivatives: a new class of aldose reductase inhibitors” (J Med Chem, 1991).

Experiments:
[1] = target: T1, Aldo-keto reductase family 1 member B1 (Homo sapiens, UniProt P15121); test: The compound was tested for inhibitory activity against Aldose reductase from human placenta
Procedure, shortened: (§1)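 Aldose reductase purified from human placenta, with NADP present throughout purification and storage, kept at –20 °C. Assay in 0.1 M sodium phosphate pH 7 with 10 mM D,L-glyceraldehyde substrate and 0.1 mM NADPH at 25 ± 1 °C. NADPH oxidation followed as A340 decrease. Initial rates corrected for the rate without aldehyde substrate. Ki derived from Dixon plots.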

[2] = target: T1, Aldo-keto reductase family 1 member B1; test: The compound was tested for inhibitory activity against aldose reductase from human placenta; procedure, shortened: as §1

Row | Compound | Ki [1] [µM] | Ki [2] [µM]
1 | Cc1cc2c(C(C)C)c(O)c(O)c3c2c(c1-c1c(C)cc2c(C(C)C)c(O)c(O)c4c2c1OC4=N)OC3=N | 9.3 | 
2 | COc1c(OC)c2c3c(c(-c4c(C)cc5c(C(C)C)c(OC)c(OC)c6c5c4OC6=O)c(C)cc3c1C(C)C)OC2=O |  | 48
3 | CC(=O)Oc1c(-c2c(C)cc3c(C(C)C)c(O)c(O)c(C#N)c3c2OC(C)=O)c(C)cc2c(C(C)C)c(O)c(O)c(C#N)c12 |  | 7.3
4 | C/C=C/C(=O)Oc1c(-c2c(C)cc3c(C(C)C)c(O)c(O)c(C#N)c3c2OC(=O)/C=C/C)c(C)cc2c(C(C)C)c(O)c(O)c(C#N)c12 | 1.3 | 
5 | COc1c(OC)c(C=O)c2c(OC)c(-c3c(C)cc4c(C(C)C)c(OC)c(OC)c(C=O)c4c3OC)c(C)cc2c1C(C)C | 56 | 
6 | COc1c(O)c(C=O)c2c(O)c(-c3c(C)cc4c(C(C)C)c(OC)c(O)c(C=O)c4c3O)c(C)cc2c1C(C)C [6,6'-METHOXYGOSSYPOL] | 1.5 | 
7 | CCC(=O)Oc1c(-c2c(C)cc3c(C(C)C)c(O)c(O)c(C#N)c3c2OC(=O)CC)c(C)cc2c(C(C)C)c(O)c(O)c(C#N)c12 |  | 6.8
8 | CCCCCC(=O)Oc1c(-c2c(C)cc3c(C(C)C)c(O)c(O)c(C#N)c3c2OC(=O)CCCCC)c(C)cc2c(C(C)C)c(O)c(O)c(C#N)c12 |  | 3.1
9 | CCCC(=O)Oc1c(-c2c(C)cc3c(C(C)C)c(O)c(O)c(C#N)c3c2OC(=O)CCC)c(C)cc2c(C(C)C)c(O)c(O)c(C#N)c12 |  | 5.3
10 | Cc1cc2c(C(C)C)c(O)c(O)c(C#N)c2c(OC(=O)C(C)(C)C)c1-c1c(C)cc2c(C(C)C)c(O)c(O)c(C#N)c2c1OC(=O)C(C)(C)C | 2.5 | 
11 | CCCCC(=O)Oc1c(-c2c(C)cc3c(C(C)C)c(O)c(O)c(C#N)c3c2OC(=O)CCCC)c(C)cc2c(C(C)C)c(O)c(O)c(C#N)c12 |  | 4.7
12 | COc1c(-c2c(C)cc3c(C(C)C)c(O)c(O)c(C#N)c3c2OC)c(C)cc2c(C(C)C)c(O)c(O)c(C#N)c12 | 2.8 | 
13 | COc1c(OC)c(C=O)c2c(O)c(-c3c(C)cc4c(C(C)C)c(OC)c(OC)c(C=O)c4c3O)c(C)cc2c1C(C)C | 9.7 | 
14 | Cc1cc2c(C(C)C)c(O)c(O)c(C=O)c2c(O)c1-c1c(C)cc2c(C(C)C)c(O)c(O)c(C=O)c2c1O [GOSSYPOL] | 0.5 | 
15 | Cc1cc2c(C(C)C)c(O)c(O)c3c2c(c1-c1c(C)cc2c(C(C)C)c(O)c(O)c4c2c1OC4=O)OC3=O |  | 0.15
16 | COc1c(-c2c(C)cc3c(C(C)C)c(O)c(O)c(C=O)c3c2OC)c(C)cc2c(C(C)C)c(O)c(O)c(C=O)c12 |  | 0.31
17 | Cc1cc2c(C(C)C)c(O)c(O)c(/C=N/O)c2c(O)c1-c1c(C)cc2c(C(C)C)c(O)c(O)c(/C=N/O)c2c1O | 7.8 | 
18 | COc1c(-c2c(C)cc3c(C(C)C)c(O)c(O)c(CO)c3c2OC)c(C)cc2c(C(C)C)c(O)c(O)c(CO)c12 | 4.3 | 
